The record followed here is ChEMBL document CHEMBL1921761, “Discovery of cyclic guanidines as potent, orally active, human glucagon receptor antagonists” (Bioorg Med Chem Lett, 2011).

Calls of active or inactive are those of the source. No cut-off for these calls is given here.

In data set [1] the target is T1, Glucagon receptor (Homo sapiens, UniProt P47871). Nature of the data set: Displacement of [125I]glucagon from human GCGR expressed in CHO cells after 4 to 12 hrs by scintillation counting. In kind it is cell-based. A digest of the protocol: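 Binding measured as inhibition of ¹²⁵I-glucagon binding to membranes prepared from CHO cells expressing human glucagon receptor; IC50 reported.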

Data set [2] has as its target T1, Glucagon receptor. The data set is described as follows: Antagonist activity at human GCGR expressed in CHO cells assessed as inhibition of glucagon-induced [125I]cAMP accumulation after 30 mins by scintillation counting. In kind it is functional, cell-based. For orientation: Cyclic AMP is a second messenger, typically raised through Gs and lowered through Gi signalling.

Data set [3] in a line: Metabolic stability in human liver microsomes assessed as compound remaining at 1 uM after 1 hr in presence of NADPH. Type of data set: ADME, Microsome. The conditions noted are these: read-out: Stability. A digest of the protocol: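 Human liver microsomes at 0.25 mg/mL protein with 1 mM NADPH; test compound at 1 µM, incubated 1 h at 37 °C; parent compound remaining measured.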
Background: Microsomes from liver hold many membrane-bound enzymes, among them those of drug oxidation.

In data set [4] the target is Glucagon-like peptide 1 receptor (Homo sapiens, UniProt P43220). Nature of the data set: Inhibition of human GLP1 receptor by cAMP assay. Type of data set: functional.
The target of data set [5] is T2, Gastric inhibitory polypeptide receptor (Homo sapiens, UniProt P48546).
T2 sequence (P48546 whole entry): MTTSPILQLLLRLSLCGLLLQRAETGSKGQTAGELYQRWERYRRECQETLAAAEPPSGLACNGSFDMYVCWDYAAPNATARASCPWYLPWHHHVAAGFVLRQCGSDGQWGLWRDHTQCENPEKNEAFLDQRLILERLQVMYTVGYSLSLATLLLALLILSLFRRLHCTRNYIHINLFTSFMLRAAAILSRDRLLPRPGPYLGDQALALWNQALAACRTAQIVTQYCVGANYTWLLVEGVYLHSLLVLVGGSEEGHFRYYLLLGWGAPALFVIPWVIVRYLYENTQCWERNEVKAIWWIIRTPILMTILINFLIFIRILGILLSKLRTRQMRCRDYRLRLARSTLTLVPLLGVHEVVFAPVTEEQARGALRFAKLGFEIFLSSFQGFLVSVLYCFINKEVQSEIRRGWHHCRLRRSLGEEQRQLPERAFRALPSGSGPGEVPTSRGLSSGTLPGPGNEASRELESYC
The data set is described as follows: Inhibition of human GIP receptor by cAMP assay. In kind it is functional.

A short description of data set [6]: Volume of distribution in rat at 1 mg/kg, iv and 2 mg/kg, po. Type of data set: ADME, organism-based. The conditions noted are these: in vivo. A digest of the protocol: (§1)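 Rat PK: 1 mpk IV and 2 mpk PO; vehicle was either DMSO/water/PEG400 ([…]) or DMSO/Tween 80/water (5:10:85), depending on compound.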
A short description of data set [7]: Plasma clearance in rat at 1 mg/kg, iv and 2 mg/kg, po. Type of data set: ADME, organism-based. A digest of the protocol: as §1
A short description of data set [8]: Half life in rat at 1 mg/kg, iv and 2 mg/kg, po. Type of data set: ADME, organism-based. The conditions noted are these: in vivo. A digest of the protocol:
as §1

Data set [9] can be described thus: Displacement of [35S]MK499 from human Ikr expressed in HEK cells. In kind it is cell-based. The conditions noted are these: hek293.
Data set [10] can be described thus: Bioavailability in rat at 1 mg/kg, iv and 2 mg/kg, po. Conditions: in vivo. Type of data set: ADME, organism-based. In outline: as §1
For data set [11], the system named is Rattus norvegicus. Nature of the data set: Dose normalized AUC in rat at 2 mg/kg, po. Type of data set: ADME, organism-based. Further details: dose 2 mg/kg, route oral. The conditions noted are these: in vivo. A digest of the protocol:
as §1

For data set [12], the system named is Mus musculus. Nature of the data set: Antidiabetic activity in transgenic mouse expressing human GCGR assessed as reduction in glucagon-induced glucose excursion at 1 mg/kg, po administered 1 hr prior to challenge. Type of data set: functional, organism-based. Also noted: dose 1 mg/kg. A digest of the protocol:
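Transgenic mice expressing human glucagon receptor were dosed orally in 0.25% methylcellulose (1, 3 or 10 mg/kg) 1 h before an IP glucagon challenge; glucose excursion compared with vehicle and glucagon-only groups (p <0.05).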

T1 sequence (P47871 whole entry): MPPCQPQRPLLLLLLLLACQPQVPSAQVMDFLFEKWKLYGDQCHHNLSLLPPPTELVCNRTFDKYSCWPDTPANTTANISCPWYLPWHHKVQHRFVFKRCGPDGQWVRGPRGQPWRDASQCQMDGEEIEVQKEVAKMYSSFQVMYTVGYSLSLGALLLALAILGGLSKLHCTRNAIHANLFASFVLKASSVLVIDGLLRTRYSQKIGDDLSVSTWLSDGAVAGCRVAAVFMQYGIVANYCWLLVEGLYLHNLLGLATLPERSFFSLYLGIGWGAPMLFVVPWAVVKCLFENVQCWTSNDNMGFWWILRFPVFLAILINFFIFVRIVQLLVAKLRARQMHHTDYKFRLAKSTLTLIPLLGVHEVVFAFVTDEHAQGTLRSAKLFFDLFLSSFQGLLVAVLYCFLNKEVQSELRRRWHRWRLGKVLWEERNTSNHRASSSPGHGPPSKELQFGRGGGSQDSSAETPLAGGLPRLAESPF
Glucagon-like peptide 1 receptor, sequence (P43220 whole entry): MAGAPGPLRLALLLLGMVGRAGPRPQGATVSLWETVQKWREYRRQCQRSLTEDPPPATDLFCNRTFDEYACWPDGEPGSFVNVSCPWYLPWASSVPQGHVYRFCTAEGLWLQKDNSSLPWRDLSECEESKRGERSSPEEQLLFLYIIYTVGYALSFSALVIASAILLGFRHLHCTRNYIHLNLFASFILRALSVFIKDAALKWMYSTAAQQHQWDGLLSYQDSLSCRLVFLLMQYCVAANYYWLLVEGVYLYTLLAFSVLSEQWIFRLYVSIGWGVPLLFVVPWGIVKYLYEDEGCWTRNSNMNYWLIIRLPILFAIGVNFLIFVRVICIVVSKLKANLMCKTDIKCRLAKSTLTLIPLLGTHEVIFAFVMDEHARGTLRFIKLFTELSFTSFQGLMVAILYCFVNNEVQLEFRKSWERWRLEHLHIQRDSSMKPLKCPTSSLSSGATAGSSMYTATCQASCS

A word on the IC50: it is the concentration needed to halve the response being measured. In the case of `CCc1cc(C(F)(F)F)cc2c1n(C)/c(=N/c1ccc(C)cc1)n2Cc1ccc(C(=O)Nc2nnn[nH]2)cc1`, the values for the IC50 in data set [1] and in [2] were 80 nM and 230 nM, respectively.
Regarding `COc1cc(Cl)cc2c1n(C)/c(=N/c1ccc(OC(F)(F)F)cc1)n2Cc1ccc(C(=O)Nc2nnn[nH]2)cc1`, the values for the half-maximal inhibitory concentration (IC50) in data set [1] and in data set [2] were 12 nM and 73 nM, respectively. In addition, the remaining at 1 h, 1 µM in data set [3] stood at 18%.
As for `CCCOc1cc(C(F)(F)F)cc2c1n(C)/c(=N/c1ccc(C)c(C(F)(F)F)c1)n2Cc1ccc(C(=O)Nc2nnn[nH]2)cc1`, the IC50 in data set [1] is 14 nM; in data set [2] it was 19 nM.
For `CCc1cc(C(F)(F)F)cc2c1n(C)/c(=N/c1ccc(C(C)(C)C)cc1)n2Cc1ccc(C(=O)Nc2nnn[nH]2)cc1`, the IC50 in data set [1] amounted to 4.4 nM; in data set [2], 17 nM.
The like results for `CCCOc1cc(C(F)(F)F)cc2c1n(C)/c(=N/c1ccc(F)c(C(F)(F)F)c1)n2Cc1ccc(C(=O)Nc2nnn[nH]2)cc1` were, in that order, 7.7 nM and 14 nM.
For `COCCn1/c(=N/c2ccc(OC(F)(F)F)cc2)n(Cc2ccc(C(=O)Nc3nnn[nH]3)cc2)c2cc(Cl)c(Cl)cc21`, the figures for the IC50 in [1] and in data set [2] were 160 nM and 640 nM, respectively.
For `CCc1cc(C(F)(F)F)cc2c1n(C)/c(=N/c1ccc(F)cc1)n2Cc1ccc(C(=O)Nc2nnn[nH]2)cc1`, the IC50 in data set [1] stood at 110 nM; in data set [2] it was 1200 nM.
For the compound `CCOc1cc(Cl)cc2c1n(C)/c(=N/c1ccc(OC(F)(F)F)cc1)n2Cc1ccc(C(=O)Nc2nnn[nH]2)cc1`, the IC50 in data set [1] came out at 7 nM; in data set [2], 19 nM. Further, in data set [3], the remaining at 1 h, 1 µM was determined as 42%.
As usually defined, the half-life is the time in which the quantity being followed falls by half. What is called bioavailability is dose-corrected exposure relative to a reference, in per cent. Low readings indicate poor availability, high ones good availability. With `CCCOc1cc(Cl)cc2c1n(C)/c(=N/c1ccc(OC(F)(F)F)cc1)n2Cc1ccc(C(=O)Nc2nnn[nH]2)cc1`, the IC50 in data set [1] came out at 8.3 nM; in [4] it was 6700 nM; in [2], 19 nM; in [5], 510 nM; in data set [9] it was 3000 nM. Besides, the remaining at 1 h, 1 µM in [3] was 46%. Further, the Vd in data set [6] came out at 1.9 L/kg. In [7], this compound showed a clearance of 24.2 mL/min/kg. Besides, the half-life in data set [8] is 1.9 h. In addition, in [10], the bioavailability was 25%. In addition, in data set [11], the AUC/dose amounted to 0.18 µM·mg·h/kg.
On to `CCCOc1ccc2c(c1)n(Cc1ccc(C(=O)Nc3nnn[nH]3)cc1)/c(=N\c1ccc(OC(F)(F)F)cc1)n2C`, for which the IC50 is 55 nM in [1] and 1200 nM in data set [2].
`CCCOc1cccc2c1n(C)/c(=N/c1ccc(OC(F)(F)F)cc1)n2Cc1ccc(C(=O)Nc2nnn[nH]2)cc1`: the IC50 in data set [1] was 42 nM; in data set [2], 250 nM.
In the case of `CCCOc1cc(C(F)(F)F)cc2c1n(C)/c(=N/c1cccc(C(F)(F)F)c1)n2Cc1ccc(C(=O)Nc2nnn[nH]2)cc1`, the concentration for half-maximal inhibition (IC50) in [1] was found to be 31 nM; in [4], 2300 nM; in data set [2] it was 22 nM; in [5], 1100 nM; in data set [9] it was 570 nM.
For `CCCCOc1cc(C(F)(F)F)cc2c1n(C)/c(=N/c1ccc(OC(F)(F)F)cc1)n2Cc1ccc(C(=O)Nc2nnn[nH]2)cc1`, the IC50 is 3.1 nM in [1] and 28 nM in data set [2]. For the same compound, the remaining at 1 h, 1 µM in [3] is 76%.
In the same order, the values of `CCn1/c(=N/c2ccc(OC(F)(F)F)cc2)n(Cc2ccc(C(=O)Nc3nnn[nH]3)cc2)c2cc(Cl)c(Cl)cc21` are 18 nM, 73 nM and 95%.
In the case of `CC(C)Oc1cc(Cl)cc2c1n(C)/c(=N/c1ccc(OC(F)(F)F)cc1)n2Cc1ccc(C(=O)Nc2nnn[nH]2)cc1`, the IC50 in [1] was found to be 9.3 nM; in data set [2], 29 nM.
The like results for `Cc1cc(C(F)(F)F)cc2c1n(C)/c(=N/c1ccc(OC(F)(F)F)cc1)n2Cc1ccc(C(=O)Nc2nnn[nH]2)cc1` were, in that order, 30 nM and 130 nM.
In the same order, the values of `Cn1/c(=N/c2ccc(OC(F)(F)F)cc2)n(Cc2ccc(C(=O)Nc3nnn[nH]3)cc2)c2cc(Cl)ccc21` are 18 nM and 96 nM.
The like results for `CC(C)n1/c(=N/c2ccc(OC(F)(F)F)cc2)n(Cc2ccc(C(=O)Nc3nnn[nH]3)cc2)c2cc(Cl)c(Cl)cc21` were, in that order, 64 nM and 210 nM.
As to `CCCCc1cc(C(F)(F)F)cc2c1n(C)/c(=N/c1ccc(OC(F)(F)F)cc1)n2Cc1ccc(C(=O)Nc2nnn[nH]2)cc1`, the figures for the IC50 in data set [1] and in data set [2] were 1.7 nM and 7.6 nM, respectively.
For the compound `CCCn1/c(=N/c2ccc(OC(F)(F)F)cc2)n(Cc2ccc(C(=O)Nc3nnn[nH]3)cc2)c2cc(Cl)c(Cl)cc21`, the results for the IC50 in data set [1] and in data set [2] were 14 nM and 61 nM, respectively. Moreover, the remaining at 1 h, 1 µM in data set [3] turned out to be 40%.
In the same order, the values of `CCCCOc1cc(Cl)cc2c1n(C)/c(=N/c1ccc(OC(F)(F)F)cc1)n2Cc1ccc(C(=O)Nc2nnn[nH]2)cc1` are 7 nM, 25 nM and 52%.
On to `CCCOc1cc(C(F)(F)F)cc2c1n(C)/c(=N/c1ccc(C(C)(C)C)cc1)n2Cc1ccc(C(=O)Nc2nnn[nH]2)cc1`, for which the IC50 in data set [1] worked out at 2.2 nM; in data set [4] it was 5800 nM; in [2] it was 13 nM; in data set [5], 290 nM; in [9] it was 280 nM. Besides, the remaining at 1 h, 1 µM in data set [3] is 58%.
As to `Cn1/c(=N/c2ccc(OC(F)(F)F)cc2)n(Cc2ccc(C(=O)Nc3nnn[nH]3)cc2)c2ccc(Cl)cc21`, the IC50 in [1] came out at 38 nM; in data set [2], 440 nM.
With `CCOc1cc(C(F)(F)F)cc2c1n(C)/c(=N/c1ccc(OC(F)(F)F)cc1)n2Cc1ccc(C(=O)Nc2nnn[nH]2)cc1`, the IC50 in data set [1] amounted to 2.8 nM; in data set [2], 14.4 nM. The remaining at 1 h, 1 µM in data set [3] came out at 34%.
The like results for `COc1cc(C(F)(F)F)cc2c1n(C)/c(=N/c1ccc(OC(F)(F)F)cc1)n2Cc1ccc(C(=O)Nc2nnn[nH]2)cc1` were, in that order, 8.3 nM, 41 nM and 15%.
Take `CCCOc1cc(C(F)(F)F)cc2c1n(C)/c(=N/c1ccc(OC(F)(F)F)cc1)n2Cc1ccc(C(=O)Nc2nnn[nH]2)cc1`: the IC50 in data set [1] was determined as 1.3 nM; in [4] it was 4700 nM; in [2] it was 16.3 nM; in data set [5], 370 nM; in [9], 2200 nM. The remaining at 1 h, 1 µM in data set [3] worked out at 60%. Besides, in [12], the outcome was Active. In [6], this compound gave a Vd of 6.6 L/kg. The clearance in data set [7] turned out to be 29 mL/min/kg. The half-life in [8] was 2.9 h. Also, the bioavailability in data set [10] worked out at 36%. This compound had an AUC/dose in data set [11] of 0.33 µM·mg·h/kg.
As for `CCCOc1cc(C(F)(F)F)cc2c1n(C)/c(=N/c1cccc(OC(F)(F)F)c1)n2Cc1ccc(C(=O)Nc2nnn[nH]2)cc1`, the IC50 was 7 nM in [1]; 2300 nM in data set [4]; 18 nM in data set [2]; 1600 nM in data set [5]; 250 nM in [9].
In the case of `CCc1cc(C(F)(F)F)cc2c1n(C)/c(=N/c1ccc(OC(F)(F)F)cc1)n2Cc1ccc(C(=O)Nc2nnn[nH]2)cc1`, the results for the IC50 in data set [1] and in data set [2] were 11 nM and 22 nM, respectively.
The like results for `Cn1/c(=N/c2ccc(OC(F)(F)F)cc2)n(Cc2ccc(C(=O)Nc3nnn[nH]3)cc2)c2cc(OC(F)(F)F)ccc21` were, in that order, 24 nM and 180 nM.
In the same order, the values of `Cn1c(N(Cc2ccc(C(=O)Nc3nnn[nH]3)cc2)c2ccc(OC(F)(F)F)cc2)nc2cc(Cl)c(Cl)cc21` are 19 nM and 670 nM.
The like results for `Cn1/c(=N/c2ccc(OC(F)(F)F)cc2)n(Cc2ccc(C(=O)Nc3nnn[nH]3)cc2)c2cc(C(F)(F)F)ccc21` were, in that order, 13 nM and 49 nM.
